According to ChEMBL document CHEMBL4304784, “Discovery of new potent dual sigma receptor/GluN2b ligands with antioxidant property as neuroprotective agents” (Eur J Med Chem, 2019):
≈ marks a conversion by molar mass, not a printed value.

How the values were obtained:
[1] = Cytotoxicity against human HeLa cells assessed as decrease in cell viability incubated for 48 hrs by MTT assay; format: cell-based; settings: read-out: LD50
In short: (§1)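 Cells kept in DMEM Glutamax with 10% FBS and antibiotic/antimycotic at 37 °C, 5% CO2. Seeded 24 h before dosing (SH-SY5Y at 2x10^3 cells/well). Compounds in DMSO serially diluted in medium, final DMSO 1.0%, exposure 48 h. MTT added for 4 h at 37 °C, read A595 minus A655. LD50 from linear regression of dose-log response curves; triplicates, three experiments, mean ± SEM.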

[2] = Antioxidant activity assessed as H2O2 radical scavenging activity; format: functional
In short: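 Compounds at 0.05, 0.1, 0.2 and 0.4 mg/mL in phosphate buffer pH 7.4. 0.353 mL of 4 mM H2O2 in phosphate buffer added to 2.0 mL of each solution, absorbance read at 239 nm. Percent inhibition calculated from absorbances relative to control. Triplicate, mean ± SEM.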

[3] = Selectivity ratio of Ki for sigma1 receptor in guinea pig brain membranes to Ki for sigma2 receptor in rat liver membranes; format: cell membranes
[4] = Cytotoxicity against human SH-SY5Y cells assessed as cell viability at 50 uM incubated for 48 hrs by MTT assay (reference value: 100 +/- 12.00%); format: cell-based; settings: read-out: Activity
In short: (§2)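 Cells kept in DMEM Glutamax with 10% FBS and antibiotic/antimycotic at 37 °C, 5% CO2. Plated at 2x10^3 cells/well 24 h before dosing. Compounds taken from DMSO and diluted in medium, final DMSO ≤1.0%. Exposure 48 h, then MTT added for 4 h at 37 °C. Read as A595 minus A655. Triplicates, at least three independent experiments, mean ± SEM.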

[5] = Cytotoxicity against human HeLa cells assessed as cell viability at 100 uM incubated for 48 hrs by MTT assay relative to control; format: cell-based; settings: read-out: Activity; in short: as §2
[6] = Cytotoxicity against human HeLa cells assessed as cell viability at 25 uM incubated for 48 hrs by MTT assay relative to control; format: cell-based; settings: read-out: Activity; in short: as §2
[7] = biological target: Sigma non-opioid intracellular receptor 1 (Cavia porcellus, UniProt Q60492); test: Displacement of [3H]-(+)-pentazocine from sigma1 receptor in guinea pig brain cortex membranes incubated for 120 mins by solid scintillation counting method; format: cell membranes
In short: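 Guinea pig brain cortex membranes (about 100 µg protein) with 2 nM [3H]-(+)-pentazocine in 50 mM TRIS pH 7.4 at 37 °C. Non-specific binding defined with 10 µM unlabeled (+)-pentazocine. Six concentrations, 10^-5 to 10^-10 M, in duplicate. 120 min with shaking, filtration, solid scintillator counting.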

[8] = Cytotoxicity against human Hep3B cells assessed as cell viability at 100 uM incubated for 48 hrs by MTT assay relative to control; format: cell-based, Hep 3B2; settings: read-out: Activity; in short: as §2
[9] = biological target: Glutamate NMDA receptor; GRIN1/GRIN2B (Homo sapiens, UniProt Q05586+Q13224); test: Displacement of [3H]ifenprodil from GluN1a/GluN2B (unknown origin) expressed in mouse L(tk-) cell membranes after 120 mins by solid scintillation counting method
In short: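 Membranes (about 20 μg protein) from mouse L(tk-) cells stably carrying GluN1a/GluN2B, induced with 4 μM dexamethasone and 4 μM ketamine for 24 h. Incubated with 5 nM [3H]ifenprodil in 5 mM TRIS/1 mM EDTA pH 7.5 at 37 °C, 120 min. Non-specific binding defined with 10 μM ifenprodil.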

[10] = Cytotoxicity against human SH-SY5Y cells assessed as decrease in cell viability incubated for 48 hrs by MTT assay; format: cell-based; settings: read-out: LD50; in short: as §1
[11] = Cytotoxicity against human SH-SY5Y cells assessed as cell viability at 25 uM incubated for 48 hrs by MTT assay (reference value: 100 +/- 12.00%); format: cell-based; settings: read-out: Activity; in short: as §2
[12] = Cytotoxicity against human HeLa cells assessed as cell viability at 50 uM incubated for 48 hrs by MTT assay relative to control; format: cell-based; settings: read-out: Activity; in short: as §2
[13] = Cytotoxicity against human SH-SY5Y cells assessed as cell viability at 10 uM incubated for 48 hrs by MTT assay (reference value: 100 +/- 12.00%); format: cell-based; settings: read-out: Activity; in short: as §2
[14] = Cytotoxicity against human HeLa cells assessed as cell viability at 10 uM incubated for 48 hrs by MTT assay relative to control; format: cell-based; settings: read-out: Activity; in short: as §2
[15] = Cytotoxicity against human Hep3B cells assessed as cell viability at 50 uM incubated for 48 hrs by MTT assay relative to control; format: cell-based, Hep 3B2; settings: read-out: Activity; in short: as §2
[16] = tested on: SH-SY5Y; test: Neuroprotective activity against H2O2-induced toxicity in human SH-SY5Y cells assessed as cell viability at 25 uM pretreated for 48 hrs followed by H2O2 challenge and measured after 4 hrs by MTT assay (reference value: 18 +/- 2.64%); format: functional; settings: read-out: Activity
[17] = Cytotoxicity against human Hep3B cells assessed as cell viability at 10 uM incubated for 48 hrs by MTT assay relative to control; format: cell-based, Hep 3B2; settings: read-out: Activity; in short: as §2
[18] = Cytotoxicity against human Hep3B cells assessed as cell viability at 25 uM incubated for 48 hrs by MTT assay relative to control; format: cell-based, Hep 3B2; settings: read-out: Activity; in short: as §2
[19] = Antioxidant activity assessed as ABTS radical scavenging activity incubated for 40 mins; format: functional
In short: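 Test compound at 0.05, 0.1, 0.2 and 0.4 mg/mL (200 µL) added to 1.8 mL ethanolic ABTS 7mM. Incubated 40 min at room temperature, absorbance read at 735 nm against ABTS solution. Percent inhibition computed from absorbances and used to derive IC50. Triplicate, mean ± SEM; ascorbic acid as reference.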

[20] = Cytotoxicity against human SH-SY5Y cells assessed as cell viability at 100 uM incubated for 48 hrs by MTT assay (reference value: 100 +/- 12.00%); format: cell-based; settings: read-out: Activity; in short: as §2
[21] = biological target: T1, Sigma intracellular receptor 2 (Rattus norvegicus, UniProt Q5U3Y7); test: Displacement of [3H]-di-o-tolylguanidine from sigma2 receptor in rat liver membranes in the presence of sigma1 receptor ligand (+)-pentazocine incubated for 120 mins by scintillation counting method; format: cell membranes
T1 sequence (Q5U3Y7 whole entry): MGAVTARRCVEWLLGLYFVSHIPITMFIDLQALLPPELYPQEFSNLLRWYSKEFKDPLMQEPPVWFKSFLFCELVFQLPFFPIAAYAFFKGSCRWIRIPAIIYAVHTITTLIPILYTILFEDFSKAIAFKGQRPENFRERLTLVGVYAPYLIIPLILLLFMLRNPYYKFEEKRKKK
In short: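 Rat liver membranes (about 100 µg protein) with 3 nM [3H]di-o-tolylguanidine in 50 mM TRIS pH 8.0 containing 500 nM (+)-pentazocine, at rt. Non-specific binding defined with 10 µM unlabeled DTG. Concentrations 10^-5 to 10^-10 M, in duplicate. 120 min, filtration, scintillation counting. Three independent experiments, mean ± SEM.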

[22] = Selectivity ratio of Ki for sigma2 receptor in rat liver membranes to Ki for GluN1a/GluN2B (unknown origin) expressed in mouse L(tk-) cell membranes; format: cell-based
[23] = Cytotoxicity against human Hep3B cells assessed as decrease in cell viability incubated for 48 hrs by MTT assay; format: cell-based, Hep 3B2; settings: read-out: LD50; in short: as §1

Chain of Sigma non-opioid intracellular receptor 1 (Q60492 whole entry): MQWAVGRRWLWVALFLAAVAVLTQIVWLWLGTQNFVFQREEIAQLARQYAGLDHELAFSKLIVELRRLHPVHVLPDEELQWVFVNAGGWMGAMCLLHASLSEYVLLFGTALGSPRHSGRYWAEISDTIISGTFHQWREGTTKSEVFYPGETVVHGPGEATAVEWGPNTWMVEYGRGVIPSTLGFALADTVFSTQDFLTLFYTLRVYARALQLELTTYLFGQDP
Chain of Glutamate NMDA receptor; GRIN1/GRIN2B (Q13224 whole entry, other chains not shown): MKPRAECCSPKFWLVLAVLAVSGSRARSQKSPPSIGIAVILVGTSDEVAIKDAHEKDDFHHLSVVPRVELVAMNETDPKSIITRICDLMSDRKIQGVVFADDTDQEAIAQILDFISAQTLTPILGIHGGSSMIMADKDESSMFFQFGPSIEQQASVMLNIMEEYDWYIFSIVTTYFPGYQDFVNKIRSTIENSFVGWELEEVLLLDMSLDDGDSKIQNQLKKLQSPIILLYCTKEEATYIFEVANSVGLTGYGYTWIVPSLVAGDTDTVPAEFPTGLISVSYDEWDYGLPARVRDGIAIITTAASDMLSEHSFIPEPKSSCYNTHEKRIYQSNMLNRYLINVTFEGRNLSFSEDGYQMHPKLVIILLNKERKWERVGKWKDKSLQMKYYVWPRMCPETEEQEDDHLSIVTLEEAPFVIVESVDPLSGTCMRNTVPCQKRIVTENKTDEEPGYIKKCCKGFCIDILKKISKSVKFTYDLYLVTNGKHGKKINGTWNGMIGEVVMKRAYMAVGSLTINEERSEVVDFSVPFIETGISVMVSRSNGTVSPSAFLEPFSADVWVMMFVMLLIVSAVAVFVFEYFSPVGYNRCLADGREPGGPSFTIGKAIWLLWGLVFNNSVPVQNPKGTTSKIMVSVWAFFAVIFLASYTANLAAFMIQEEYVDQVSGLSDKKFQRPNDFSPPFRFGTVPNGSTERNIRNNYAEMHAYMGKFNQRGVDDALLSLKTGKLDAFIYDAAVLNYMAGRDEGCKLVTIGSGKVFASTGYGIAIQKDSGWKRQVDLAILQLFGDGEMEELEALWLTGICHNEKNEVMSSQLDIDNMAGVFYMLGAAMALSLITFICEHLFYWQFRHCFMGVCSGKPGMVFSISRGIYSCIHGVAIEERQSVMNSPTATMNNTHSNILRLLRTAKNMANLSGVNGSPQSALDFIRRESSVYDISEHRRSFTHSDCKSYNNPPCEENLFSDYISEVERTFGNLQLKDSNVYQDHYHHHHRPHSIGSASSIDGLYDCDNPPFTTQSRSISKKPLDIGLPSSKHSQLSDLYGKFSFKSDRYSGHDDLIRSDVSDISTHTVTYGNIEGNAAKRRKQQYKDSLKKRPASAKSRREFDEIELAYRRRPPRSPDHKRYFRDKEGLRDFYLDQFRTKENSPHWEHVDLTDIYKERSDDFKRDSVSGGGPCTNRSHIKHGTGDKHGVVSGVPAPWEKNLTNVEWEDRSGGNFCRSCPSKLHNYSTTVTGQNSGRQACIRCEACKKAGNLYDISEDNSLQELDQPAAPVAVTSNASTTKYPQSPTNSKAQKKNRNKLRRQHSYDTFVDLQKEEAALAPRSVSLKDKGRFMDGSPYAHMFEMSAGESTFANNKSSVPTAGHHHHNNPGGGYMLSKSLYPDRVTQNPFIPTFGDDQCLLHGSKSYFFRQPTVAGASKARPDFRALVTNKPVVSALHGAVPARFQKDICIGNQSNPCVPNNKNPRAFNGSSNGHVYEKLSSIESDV

| Structure (SMILES) | CC50 at 48 h [1] [µM] | IC50 [2] [µg/mL] | Ratio Ki [3] | viability at 48 h, 50 µM [4] [%] | viability at 48 h, 100 µM [5] [%] | viability at 48 h, 25 µM [6] [%] | Ki [7] [µM] | viability at 48 h, 100 µM [8] [%] | Ki [9] [µM] | CC50 at 48 h [10] [µM] | viability at 48 h, 25 µM [11] [%] | viability at 48 h, 50 µM [12] [%] | viability at 48 h, 10 µM [13] [%] | viability at 48 h, 10 µM [14] [%] | viability at 48 h, 50 µM [15] [%] | viability at 25 µM [16] [%] | viability at 48 h, 10 µM [17] [%] | viability at 48 h, 25 µM [18] [%] | IC50 [19] [µg/mL] | viability at 48 h, 100 µM [20] [%] | also measured |
| --- | --- | --- | --- | --- | --- | --- | --- | --- | --- | --- | --- | --- | --- | --- | --- | --- | --- | --- | --- | --- | --- |
| COc1cc2c(cc1OC)CN(CCCCn1nc(-c3ccccc3)oc1=O)CC2 | 69 | 27.63 (≈ 67.5 µM) | 1.8 | 96 | 39 | 82 | 1.6 | 25 | 0.027 | 77 | 80 to 94 | 81 | 97 | 84 | 58 | 88 | 85 | 75 | 20.95 (≈ 51.2 µM) | 95 | Ki [21]: 0.864 µM; Ratio Ki [22]: 32; CC50 at 48 h [23]: 70 µM |
| Cc1ccc(CN(C)CCCCN2C(=O)CCc3ccccc32)c(C)c1 | 76 | 29.16 (≈ 83.2 µM) | 1.9 | 90 | 47 | 59 | 0.06 | 223 | 0.005 | 231 | 79 to 95 | 57 | 92 | 79 | 52 | 98 | 77 | 81 | 26.24 (≈ 74.9 µM) | 78 | Ki [21]: 0.032 µM; Ratio Ki [22]: 6.4; CC50 at 48 h [23]: 60 µM |
| O=C1CCc2ccccc2N1CCCCN1CCC2(CC1)OCc1ccccc12 | 55 | 84.56 (≈ 217 µM) | 0.5 | 40 | 31 | 78 | 0.018 | 10 | 0.005 | 60 | 88 to 107 | 45 | 116 | 92 | 38 | 97 | 61 | 67 | 78.8 (≈ 202 µM) | 16 | Ki [21]: 0.034 µM; Ratio Ki [22]: 6.8; CC50 at 48 h [23]: 50 µM |
| O=c1oc(-c2ccccc2)nn1CCCCN1CCN(C2CCCCC2)CC1 | 76 | 73.07 (≈ 190 µM) | 0.37 | 75 | 57 | 48 | 0.035 | 143 | 0.023 | 81 | 78 to 105 | 46 | 81 | 62 | 72 | 114 | 72 | 76 | 69.25 (≈ 180 µM) | 105 | Ki [21]: 0.093 µM; Ratio Ki [22]: 4; CC50 at 48 h [23]: 71 µM |
| O=c1oc(-c2ccccc2)nn1CCCCN1CCC2(CC1)OCc1ccccc12 | 55 | 21.19 (≈ 52.3 µM) | 1.2 | 50 | 5 | 80 | 0.019 | 4 | 0.0082 | 53 | 96 to 104 | 60 | 120 | 99 | 42 | 101 | 87 | 90 | 17.96 (≈ 44.3 µM) | 1 | Ki [21]: 0.016 µM; Ratio Ki [22]: 2; CC50 at 48 h [23]: 51 µM |
| COc1cc2c(cc1OC)CN(CCCCN1C(=O)CCc3ccccc31)CC2 | 83 | 15.37 (≈ 39 µM) | 2.6 | 68 | 42 | 79 | 0.116 | 30 | 0.012 | 36 | 77 to 84 | 71 | 71 | 80 | 62 | 73 | 75 | 70 | 12.35 (≈ 31.3 µM) | 37 | Ki [21]: 0.045 µM; Ratio Ki [22]: 3.7; CC50 at 48 h [23]: 67 µM |
